Results published in paper PMC6045484 (ACS Omega, 2018).
Converted amounts (≈) assume the structure as drawn.

Legend:
P. falciparum (D6) = test: in vitro antimalarial activity, plasmodial LDH; assay type: cell-based, Plasmodium falciparum; conditions: Plasmodium falciparum, D6, 72 h, read-out: P. falciparum (D6) IC50
[1] = test system: SK-MEL, KB, BT-549, SK-OV-3, VERO and LLC-PK1 cells; test: cytotoxicity, neutral red uptake assay; assay type: cell-based, mammalian; conditions: highest test concentration 4760 ng/mL
How it was run: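 Cells seeded at 25 000/well and allowed 24 h to reach confluence. Test compound was then added and incubated 48 h. Viable cells were counted by a modified neutral red uptake method. The panel was four human cancer lines and two noncancerous mammalian kidney lines. Doxorubicin served as positive control and DMSO as negative control.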

[2] = test system: L. donovani promastigotes; test: in vitro antileishmanial activity, alamarBlue assay; assay type: cell-based, Leishmania donovani; conditions: Leishmania donovani, 48 h; for IC50: read-out: L. donovani IC50, promastigotes, 48 h; for IC90: read-out: L. donovani IC90, promastigotes, 48 h
C. neoformans ATCC90113 = test: in vitro antifungal activity; assay type: cell-based, Cryptococcus neoformans; conditions: Cryptococcus neoformans; for IC50: ATCC90113, read-out: C. neoformans IC50; for MFC: ATCC90113, read-out: C. neoformans MFC; for MIC: ATCC90113, read-out: C. neoformans MIC
How it was run: (§1)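 Modified NCCLS broth method in Sabouraud dextrose. Inoculum set by OD630 to 1.5 × 10^3 CFU/mL. Test compound serially diluted in 20% DMSO/saline, duplicate wells, up to 20 μg/mL. Incubated 70–74 h at 35 °C; 530 nm read before and after. IC50 is 50% growth inhibition; MIC is no detectable growth. MFC from clear wells subcultured on agar. Amphotericin B control.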

C. albicans ATCC90028 = test: in vitro antifungal activity; assay type: cell-based, Candida albicans; conditions: Candida albicans; for IC50: ATCC90028, read-out: C. albicans IC50; for MFC: ATCC90028, read-out: C. albicans MFC; for MIC: ATCC90028, read-out: C. albicans MIC
How it was run: as §1

A. fumigatus ATCC 90906 = test: in vitro antifungal activity; assay type: cell-based, Aspergillus fumigatus; conditions: Aspergillus fumigatus; for IC50: ATCC90906, read-out: A. fumigatus IC50; for MFC: ATCC90906, read-out: A. fumigatus MFC; for MIC: ATCC90906, read-out: A. fumigatus MIC
How it was run: as §1

SA (ATCC29213) = test: in vitro antibacterial activity; assay type: cell-based; conditions: Staphylococcus aureus; for IC50: ATCC29213, read-out: IC50 (concentration that affords 50% growth inhibition), SA; for MBC: ATCC29213, read-out: MBC (minimum bactericidal concentration), SA; for MIC: ATCC29213, read-out: MIC, SA
How it was run: (§2)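 Test compound serially diluted in 20% DMSO/saline and plated in duplicate, up to 20 μg/mL. Inoculum in cation-adjusted Mueller–Hinton broth, pH 7.3, set by OD630 to 5 × 10^5 CFU/mL. Incubated 16–20 h at 35 °C; 530 nm read before and after. IC50 is 50% growth inhibition; MIC is no detectable growth. MBC from clear wells subcultured on agar. Ciprofloxacin control.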

P. falciparum (W2) = test: in vitro antimalarial activity, plasmodial LDH; assay type: cell-based, Plasmodium falciparum; conditions: Plasmodium falciparum, W2, 72 h, read-out: P. falciparum (W2) IC50, CQ-resistant W2 strain, 72 h
How it was run: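 P. falciparum-infected erythrocytes (2% parasitemia, 2% hematocrit) in RPMI 1640 with 10% human serum and 60 μg/mL amikacin. Exposed to test compound dilutions for 72 h at 37 °C under 90% N2/5% O2/5% CO2. LDH measured with Malstat reagent (30 min, room temperature), then NBT/PES for 1 h in the dark, stopped with 5% acetic acid, read at 650 nm. IC50 from dose-response curves.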

[3] = test system: M. intracellulare (ATCC23068); test: in vitro antibacterial activity, modified alamarBlue procedure; assay type: cell-based, Mycobacterium intracellulare; conditions: Mycobacterium intracellulare; for IC50: ATCC23068, read-out: IC50 (concentration that affords 50% growth inhibition), M. intracellulare; for MBC: ATCC23068, read-out: MBC (minimum bactericidal concentration), M. intracellulare; for MIC: ATCC23068, read-out: MIC, M. intracellulare
How it was run: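 Modified alamarBlue microplate method. Test compound serially diluted in 20% DMSO/saline, duplicate wells, up to 20 μg/mL. Inoculum 2.0 × 10^6 CFU/mL in Middlebrook 7H9 with OADC, pH 7.3, containing 5% alamarBlue. Incubated 70–74 h at 37 °C, 10% CO2; fluorescence 544ex/590em read before and after. MIC: no blue-to-pink change. MBC by subculturing blue wells on agar. Ciprofloxacin control.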

MRSA (ATCC33591) = test: in vitro antibacterial activity; assay type: cell-based, methicillin-resistant Staphylococcus aureus; conditions: Staphylococcus aureus, ATCC33591|MRSA, read-out: MIC, MRSA
How it was run: as §2

Row | SMILES | IC50 (P. falciparum (D6)) [µg/mL] | cytotoxicity CTX [1] | IC50 [2] [µg/mL] | IC90 [2] [µg/mL] | IC50 (C. neoformans ATCC90113) [µg/mL] | MFC (C. neoformans ATCC90113) [µg/mL] | MIC (C. neoformans ATCC90113) [µg/mL] | IC50 (C. albicans ATCC90028) [µg/mL] | MFC (C. albicans ATCC90028) [µg/mL] | MIC (C. albicans ATCC90028) [µg/mL] | IC50 (A. fumigatus ATCC 90906) [µg/mL] | MFC (A. fumigatus ATCC 90906) [µg/mL] | MIC (A. fumigatus ATCC 90906) [µg/mL] | IC50 (SA (ATCC29213)) [µg/mL] | MBC (SA (ATCC29213)) [µg/mL] | MIC (SA (ATCC29213)) [µg/mL] | IC50 (P. falciparum (W2)) [µg/mL] | IC50 [3] [µg/mL] | MBC [3] [µg/mL] | MIC [3] [µg/mL] | further results
1 | CCCCCCOc1c(OC)cc(NC(C)CCCNC(=O)C(N)CCSC)c2nc(C(C)(C)C)ccc12 (stereo not drawn) [compound 102, 2-Amino-N-(4-(2-tert-butyl-5-(hexyloxy)-6-methoxyquinolin-8-ylamino)pentyl)-4-(methylthio)butanamide] | 2.8 (≈ 5.12 µM) | NC (NC, not cytotoxic up to 4760 ng/mL (4.76 μg/mL)) | 5.9 (≈ 10.8 µM) | 22 (≈ 40.2 µM) | > 20 | > 20 | > 20 | > 20 | > 20 | > 20 | > 20 | > 20 | > 20 | 5.03 (≈ 9.2 µM) | 20 (≈ 36.6 µM) | 10 (≈ 18.3 µM) | 2.8 (≈ 5.12 µM) | 11.2 (≈ 20.4 µM) | 20 (≈ 36.6 µM) | 20 (≈ 36.6 µM) | MIC (MRSA (ATCC33591)): 20 µg/mL (≈ 36.6 µM)
2 | CCCCCCOc1c(OC)cc(NC(C)CCCNC(=O)C(N)C(C)CC)c2nc(C(C)(C)C)ccc12 (stereo not drawn) [compound 104, 2-Amino-N-(4-(2-tert-butyl-5-(hexyloxy)-6-methoxyquinolin-8-ylamino)pentyl)-3-methylpentanamide] | 4.76 (≈ 9 µM) | NC (NC, not cytotoxic up to 4760 ng/mL (4.76 μg/mL)) | 16 (≈ 30.3 µM) | 30 (≈ 56.7 µM) | > 20 | > 20 | > 20 | > 20 | > 20 | > 20 | > 20 | > 20 | > 20 | 13.2 (≈ 24.9 µM) | > 20 | > 20 | 4 (≈ 7.56 µM) | > 20 | > 20 | > 20 | MIC (MRSA (ATCC33591)): > 20 µg/mL
3 | CCCCCCOc1c(OC)cc(NC(C)CCCNC(=O)C(N)Cc2cnc[nH]2)c2nc(C(C)(C)C)ccc12 (stereo not drawn) [compound 105, 2-Amino-N-(4-(2-tert-butyl-5-(hexyloxy)-6-methoxyquinolin-8-ylamino)pentyl)-3-(1H-imidazole-5-yl)propanamide] | 2.4 (≈ 4.34 µM) | NC (NC, not cytotoxic up to 4760 ng/mL (4.76 μg/mL)) | 3.5 (≈ 6.33 µM) | 7 (≈ 12.7 µM) | > 20 | > 20 | > 20 | 19.4 (≈ 35.1 µM) | > 20 | > 20 | > 20 | > 20 | > 20 | 2.79 (≈ 5.05 µM) | 10 (≈ 18.1 µM) | 5 (≈ 9.05 µM) | 1.7 (≈ 3.08 µM) | 5.94 (≈ 10.7 µM) | 10 (≈ 18.1 µM) | 10 (≈ 18.1 µM) | MIC (MRSA (ATCC33591)): 10 µg/mL (≈ 18.1 µM)
4 | CCCCCCOc1c(OC)cc(NC(C)CCCNC(=O)C(N)Cc2ccccc2)c2nc(C(C)(C)C)ccc12 (stereo not drawn) [compound 106, 2-Amino-N-(4-(2-tert-butyl-5-(hexyloxy)-6-methoxyquinolin-8-ylamino)pentyl)-3-phenylpropanamide] | > 4.76 | NC (NC, not cytotoxic up to 4760 ng/mL (4.76 μg/mL)) | 9.89 (≈ 17.6 µM) | > 40 | 9.83 (≈ 17.5 µM) | 20 (≈ 35.5 µM) | 20 (≈ 35.5 µM) | > 20 | > 20 | > 20 | > 20 | > 20 | > 20 | 10.7 (≈ 19 µM) | > 20 | 20 (≈ 35.5 µM) | > 4.76 | 18.1 (≈ 32.1 µM) | > 20 | > 20 | MIC (MRSA (ATCC33591)): 20 µg/mL (≈ 35.5 µM)
5 | CCCCCCOc1c(OC)cc(NC(C)CCCNC(=O)C(C)N)c2nc(C(C)(C)C)ccc12 (stereo not drawn) [compound 107, 2-Amino-N-(4-(2-tert-butyl-5-(hexyloxy)-6-methoxyquinolin-8-ylamino)pentyl)-propanamide] | > 4.76 | NC (NC, not cytotoxic up to 4760 ng/mL (4.76 μg/mL)) | 17.1 (≈ 35.2 µM) | 37.3 (≈ 76.7 µM) | > 20 | > 20 | > 20 | > 20 | > 20 | > 20 | > 20 | > 20 | > 20 | > 20 | > 20 | > 20 | > 4.76 | > 20 | > 20 | > 20 | MIC (MRSA (ATCC33591)): > 20 µg/mL
6 | CCCCCCOc1c(OC)cc(NC(C)CCCNC(=O)C(N)Cc2cc3ccccc3[nH]2)c2nc(C(C)(C)C)ccc12 (stereo not drawn) [compound 108, 2-Amino-N-(4-(2-tert-butyl-5-(hexyloxy)-6-methoxyquinolin-8-ylamino)pentyl)-3-(1H-indol-2-yl)propanamide] | > 4.76 | NC (NC, not cytotoxic up to 4760 ng/mL (4.76 μg/mL)) | 19.1 (≈ 31.7 µM) | > 40 | 5.09 (≈ 8.46 µM) | 10 (≈ 16.6 µM) | 10 (≈ 16.6 µM) | > 20 | > 20 | > 20 | > 20 | > 20 | > 20 | 4.98 (≈ 8.27 µM) | > 20 | 10 (≈ 16.6 µM) | > 4.76 | 12.7 (≈ 21.2 µM) | 20 (≈ 33.2 µM) | 20 (≈ 33.2 µM) | MIC (MRSA (ATCC33591)): 10 µg/mL (≈ 16.6 µM)
